The source made the active and inactive calls. The rule behind the calls is not given here.
How the values were obtained:
J774 [1] = assay: Cytotoxicity against mouse J774 cells at 10 uM after 48 hrs by MTT assay; assay type: cell-based; details: j774, 48 h
J774 [2] = assay: Cytotoxicity against mouse J774 cells after 48 hrs by MTT assay; assay type: cell-based; details: J774, 48 h
Procedure, shortened: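 J774 murine macrophages seeded at 1 × 10^5 cells/well and left 48 h at 37 °C in 5% CO2 to attach. Exposed to compounds at 50-500 µM for 48 h. MTT 0.2 mg/mL final for 3 h, formazan dissolved in DMSO, absorbance at 560 nm. IC50 is the concentration reducing control absorbance by 50%, averaged over two experiments.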

Homo sapiens = species: Homo sapiens; assay: Neuroprotective activity against oxidative stress-induced cell death in human neuroblastoma cells; assay type: functional, cell-based
[3] = tested on: Radical scavenging activity; assay: Antioxidant activity assessed as reduction of DPPH radical scavenging activity at 0.1 mM; assay type: functional; design: scale not given: the % may be the effect or the level left
Procedure, shortened: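 DPPH reduction in ethanol. Test compound and DPPH both 0.1 mM final, preincubated 5 min at 37 °C, absorbance read at 520 nm. Reduction percentage = 100[(A0 − Ac)/A0], with A0 the untreated DPPH absorbance.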

SH-SY5Y [4] = assay: Neuroprotective activity against human SH-SY5Y cells assessed as inhibition of H2O2-induced cellular damage at 10 uM after 24 hrs relative to control; assay type: functional; design: scale not given: the % may be the effect or the level left
Procedure, shortened: (§1)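 SH-SY5Y cells (passages 3-16, MEM with 10% FBS, 37 °C, 5% CO2) seeded at 10^4 cells/well. Pretreated with compound at 10 µM for 1 h, then 100 µM H2O2 for 24 h; NAC 5 mM as positive control. Viability from LDH released into the medium. Difference relative to H2O2-only cells, normalized; neuroprotection computed from basal values. Triplicate, mean ± SD.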

[5] = Antioxidant activity assessed as peroxyl free radical scavenging activity by ORAC-fluorescence assay relative to alpha-phenyl-N-tert-butylnitrone; assay type: functional
Procedure, shortened: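 Peroxyl scavenging by fluorescein ORAC at 60 °C in 75 mM phosphate buffer pH 7.4. Compounds at 10-1000 µM final with fluorescein 70 nM final; 30 s preincubation, then AAPH 12 mM final. Fluorescence (ex 490/em 515) read every minute for 12 min. Net AUC versus blank regressed on concentration and expressed as µmol PBN equivalents per µmol sample. Duplicates, at least three independent assays.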

[6] = Permeability across porcine brain lipid coated polyvinylidene fluoride membrane by PAMPA; assay type: ADME; details: pig, read-out: permeability
Procedure, shortened: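 PAMPA-BBB assay. Filter of the donor plate (PVDF, 0.45 µm) coated with porcine brain lipid in dodecane (20 mg/mL). Compounds at 1 mg/mL in PBS/ethanol (9:1), filtered, placed in donor wells; acceptor wells held PBS/ethanol (9:1). Sandwich left 120 min at 25 °C, acceptor concentration measured by UV. Four wells per sample, at least three runs, mean ± SD.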

SH-SY5Y [7] = assay: Neuroprotective activity against human SH-SY5Y cells assessed as inhibition of H2O2-induced cellular damage at 10 uM dosed 1 hr prior to H2O2 challenge after 24 hrs relative to control; assay type: functional; design: scale not given: the % may be the effect or the level left; procedure, shortened: as §1
SH-SY5Y [8] = assay: Neuroprotective activity against human SH-SY5Y cells assessed as inhibition of H2O2-induced cellular damage at 1 uM dosed 1 hr prior to H2O2 challenge after 24 hrs relative to control; assay type: functional; design: scale not given: the % may be the effect or the level left
Procedure, shortened: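 SH-SY5Y neuroblastoma cells given compound at 1 µM 1 h before a 100 µM H2O2 challenge and then incubated 24 h. Viability measured as LDH activity and compared with H2O2-only cells; NAC 5 mM used as positive control. Three independent experiments, mean ± SD.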

[9] = tested on: Radical scavenging activity; assay: Antioxidant activity assessed as reduction of DPPH radical scavenging activity at 10 mM; assay type: functional; design: scale not given: the % may be the effect or the level left

Row | Compound | Activity (J774 [1]) | IC50 (J774 [2]) [µM] | Activity (Homo sapiens) | Activity [3] [%] | Activity (SH-SY5Y [4]) [%] | PBN equivalents [5] | Papp [6] [×10⁻⁶ cm/s] | Activity (SH-SY5Y [7]) [%] | Activity (SH-SY5Y [8]) [%] | Activity [9] [%]
1 | CCOC(=O)c1snnc1/C=[N+](\[O-])C(C)(C)C | Non-toxic | > 400 | inactive | 0 | 0 |  |  |  |  | 
2 | COc1ccc(-c2nsc(/C=[N+](\[O-])C(C)(C)C)n2)cc1 | Non-toxic | > 400 |  | 10 | 25 | 7 | 12.5 | 46 |  | 
3 | CC(C)(C)/[N+]([O-])=C/c1ccc2no[n+]([O-])c2c1 | Non-toxic | 150 |  | 17 | 13.4 | 16.5 |  | 24 |  | 
4 | Cc1nnsc1/C=[N+](\[O-])C(C)(C)C | Non-toxic | > 400 | inactive | 0 | 0 |  |  |  |  | 
5 | [O-]/[N+](=C\c1nc(-c2ccccc2)ns1)C1CCCCC1 | Non-toxic | 100 |  | 11 | 23.6 | 4.6 |  | 43 |  | 
6 | CC(C)(C)c1cc(-c2nsc(/C=[N+](\[O-])C(C)(C)C)n2)cc(C(C)(C)C)c1O | Non-toxic | > 400 |  | 40 | 25.2 | 6 | 4.5 | 46 | 20 | 
7 | CC(C)(C)/[N+]([O-])=C/c1nc(-c2ccccc2)ns1 | Non-toxic | > 400 |  | 0 | 20.7 | 5.5 |  | 38 |  | 
8 | CC(C)(C)/[N+]([O-])=C/c1c(-c2ccccc2)no[n+]1[O-] | Non-toxic | 100 | inactive | 0 | 0 | 6 |  |  |  | 
9 | CC(C)(C)/[N+]([O-])=C/c1nsc(-c2ccccc2)n1 | Non-toxic | > 400 |  | 41 | 20 | 2 |  | 36 |  | 
10 | CC(C)(C)/[N+]([O-])=C/c1nc(-c2ccc(Cl)cc2)ns1 | Non-toxic | 200 |  | 0 | 19.1 | 1.5 |  | 34 |  | 
11 | CC(C)(C)/[N+]([O-])=C/c1ccccc1 |  | > 400 |  | 0 | 20.6 | 1 |  | 37 |  | 20
12 | [O-]/[N+](=C\c1nc(-c2ccccc2)ns1)Cc1ccccc1 | Non-toxic | 240 |  | 0 | 18.1 | 3.5 |  | 33 |  | 
13 | Cc1c(/C=[N+](\[O-])C(C)(C)C)no[n+]1[O-] | Non-toxic | > 400 |  | 8 | 23 | 2.5 |  | 42 |  | 

Reference: ChEMBL document CHEMBL1140119, “Heteroarylnitrones as drugs for neurodegenerative diseases: synthesis, neuroprotective properties, and free radical scavenger properties” (J Med Chem, 2008)
